From ChEMBL document CHEMBL1158962, “Isolation and characterization of two antimicrobial agents from mace (Myristica fragrans)” (1991)
Values after ≈ are worked out from the molar mass of the structure shown.

Tests used:
Format in all cases: functional
[1] = test system: Staphylococcus aureus; test: Antimicrobial activity against Staphylococcus aureus NCTC 6571 after 24 hrs by agar dilution method; details: NCTC 6571, 24 h
Outline: (§1)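 Agar dilution. Each test substance was first taken at 320 µg per 0.1 ml DMSO, mixed with 10 ml warm nutrient agar (45-50°) and left to set. NCTC bacteria were streaked radially and incubated at 37°. MIC was the lowest drug concentration showing no growth, read at 24 h and at 48 h. Chloramphenicol was the positive control.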

[2] = test system: Bacillus subtilis; test: Antimicrobial activity against Bacillus subtilis NCTC 10400 after 24 hrs by agar dilution method; details: NCTC 10400, 24 h; outline: as §1
[3] = test system: Enterococcus durans; test: Antimicrobial activity against Streptococcus durans NCTC 8307 after 24 hrs by agar dilution method; details: NCTC 8307, 24 h; outline: as §1
[4] = test system: Candida albicans; test: Antimicrobial activity against Candida albicans 3153 after 24 hrs by agar dilution method
Outline: as §1, with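 “C. albicans strains” for “NCTC bacteria”, “30°.” for “37°.”, “with” for “showing”, “Nystatin” for “Chloramphenicol”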

[5] = test system: Candida albicans; test: Antimicrobial activity against Candida albicans 3110 after 24 hrs by agar dilution method
Outline: as §1, with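 “C. albicans strains” for “NCTC bacteria”, “30°.” for “37°.”, “with” for “showing”, “Nystatin” for “Chloramphenicol”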

[6] = test system: Candida albicans; test: Antimicrobial activity against Candida albicans ATCC 12301 after 24 hrs by agar dilution method
Outline: as §1, with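 “C. albicans strains” for “NCTC bacteria”, “30°.” for “37°.”, “with” for “showing”, “Nystatin” for “Chloramphenicol”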

[7] = test system: Staphylococcus aureus; test: Antimicrobial activity against Staphylococcus aureus NCTC 6571 after 48 hrs by agar dilution method; details: NCTC 6571, 48 h; outline: as §1
[8] = test system: Bacillus subtilis; test: Antimicrobial activity against Bacillus subtilis NCTC 10400 after 48 hrs by agar dilution method; details: NCTC 10400, 48 h; outline: as §1
[9] = test system: Enterococcus durans; test: Antimicrobial activity against Streptococcus durans NCTC 8307 after 48 hrs by agar dilution method; details: NCTC 8307, 48 h; outline: as §1
[10] = test system: Candida albicans; test: Antimicrobial activity against Candida albicans 3153 after 48 hrs by agar dilution method
Outline: as §1, with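 “C. albicans strains” for “NCTC bacteria”, “30°.” for “37°.”, “with” for “showing”, “Nystatin” for “Chloramphenicol”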

[11] = test system: Candida albicans; test: Antimicrobial activity against Candida albicans 3110 after 48 hrs by agar dilution method
Outline: as §1, with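 “C. albicans strains” for “NCTC bacteria”, “30°.” for “37°.”, “with” for “showing”, “Nystatin” for “Chloramphenicol”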

[12] = test system: Candida albicans; test: Antimicrobial activity against Candida albicans ATCC 12301 after 48 hrs by agar dilution method
Outline: as §1, with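 “C. albicans strains” for “NCTC bacteria”, “30°.” for “37°.”, “with” for “showing”, “Nystatin” for “Chloramphenicol”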

[13] = Candida albicans, 3153, 24 h, read-out: MIC
[14] = Candida albicans, 3110, 24 h, read-out: MIC
[15] = ATCC 10231, 24 h, in the assay text read “ATCC 10231” for “ATCC 12301”, read-out: MIC
[16] = Candida albicans, 3153, 48 h, read-out: MIC
[17] = Candida albicans, 3110, 48 h, read-out: MIC
[18] = ATCC 10231, 48 h, in the assay text read “ATCC 10231” for “ATCC 12301”, read-out: MIC
[19] = ATCC 10231, 24 h, in the assay text read “ATCC 10231” for “ATCC 12301”
[20] = ATCC 10231, 48 h, in the assay text read “ATCC 10231” for “ATCC 12301”

Compound | MIC ([1]; read-out: MIC) [µg/mL] | MIC ([2]; read-out: MIC) [µg/mL] | MIC ([3]; read-out: MIC) [µg/mL] | MIC [4, 13] [µg/mL] | MIC [5, 14] [µg/mL] | MIC [6, 15] [µg/mL] | MIC ([7]; read-out: MIC) [µg/mL] | MIC ([8]; read-out: MIC) [µg/mL] | MIC ([9]; read-out: MIC) [µg/mL] | MIC [2] [µg/mL] | MIC [3] [µg/mL] | MIC ([5]; Candida albicans, 3110, 24 h) [µg/mL] | also measured
O=C(CCCCCCCCc1ccc(O)cc1)c1c(O)cccc1O [MALABARICONE B] | 1 (≈ 2.92 µM) | 1 (≈ 2.92 µM) | 1 (≈ 2.92 µM) | 4 (≈ 11.7 µM) | 8 (≈ 23.4 µM) | 16 (≈ 46.7 µM) | 1 (≈ 2.92 µM) | 1 (≈ 2.92 µM) | 2 (≈ 5.84 µM) |  |  |  | MIC [10, 16]: 8 µg/mL (≈ 23.4 µM); MIC [11, 17]: 8 µg/mL (≈ 23.4 µM); MIC [12, 18]: 16 µg/mL (≈ 46.7 µM)
CC(=O)c1c(O)cccc1O |  |  |  |  | < 32 |  |  |  |  | > 32 | > 32 |  | MIC [1]: > 32 µg/mL; MIC ([4]; Candida albicans, 3153, 24 h): > 32 µg/mL; MIC [6, 19]: > 32 µg/mL
COc1ccc(CCCCCCCCC(=O)c2c(OC)cccc2OC)cc1 |  |  |  | < 32 |  | < 32 |  |  |  | > 32 | > 32 | > 32 | MIC [1]: > 32 µg/mL
COc1cccc(OC)c1C(=O)CCCCCCCCc1ccc(O)cc1 | 32 (≈ 86.4 µM) |  |  |  | < 32 | < 32 |  |  |  | > 32 | > 32 |  | MIC ([4]; Candida albicans, 3153, 24 h): > 32 µg/mL; MIC [7]: > 32 µg/mL; MIC [8]: > 32 µg/mL; MIC [9]: > 32 µg/mL; MIC ([10]; Candida albicans, 3153, 48 h): > 32 µg/mL; MIC ([11]; Candida albicans, 3110, 48 h): > 32 µg/mL; MIC [12, 20]: > 32 µg/mL
O=C(CCCCCCCCc1ccc(O)c(O)c1)c1c(O)cccc1O [MALABARICONE C] | 4 (≈ 11.2 µM) | 2 (≈ 5.58 µM) | 4 (≈ 11.2 µM) | 8 (≈ 22.3 µM) | 8 (≈ 22.3 µM) | 32 (≈ 89.3 µM) | 8 (≈ 22.3 µM) | 2 (≈ 5.58 µM) | 8 (≈ 22.3 µM) |  |  |  | MIC [10, 16]: 8 µg/mL (≈ 22.3 µM); MIC [11, 17]: 8 µg/mL (≈ 22.3 µM); MIC [12, 18]: 32 µg/mL (≈ 89.3 µM)
COc1cccc(O)c1C(=O)CCCCCCCCc1ccc(O)cc1 | 4 (≈ 11.2 µM) | 4 (≈ 11.2 µM) | 2 (≈ 5.61 µM) |  |  |  | 4 (≈ 11.2 µM) | 4 (≈ 11.2 µM) | 4 (≈ 11.2 µM) |  |  | > 32 | MIC ([4]; Candida albicans, 3153, 24 h): > 32 µg/mL; MIC [6, 19]: > 32 µg/mL
Oc1ccc(CCCCCCCCC(O)c2c(O)cccc2O)cc1 (centres undefined) | 8 (≈ 23.2 µM) | 4 (≈ 11.6 µM) | 8 (≈ 23.2 µM) | 32 (≈ 92.9 µM) |  |  | 16 (≈ 46.5 µM) | 4 (≈ 11.6 µM) | 16 (≈ 46.5 µM) |  |  | > 32 | MIC [6, 19]: > 32 µg/mL; MIC ([10]; Candida albicans, 3153, 48 h): > 32 µg/mL; MIC ([11]; Candida albicans, 3110, 48 h): > 32 µg/mL; MIC [12, 20]: > 32 µg/mL
NYSTATIN |  |  |  |  |  |  |  |  |  |  |  |  | MIC [4]: 2 µg/mL; MIC [5]: 2 µg/mL; MIC [6]: 2 µg/mL; MIC [10]: 4 µg/mL; MIC [11]: 4 µg/mL; MIC [12]: 4 µg/mL
O=C(N[C@H](CO)[C@H](O)c1ccc([N+](=O)[O-])cc1)C(Cl)Cl [CHLORAMPHENICOL] | 4 (≈ 12.4 µM) | 4 (≈ 12.4 µM) | 1 (≈ 3.09 µM) |  |  |  | 4 (≈ 12.4 µM) | 4 (≈ 12.4 µM) | 4 (≈ 12.4 µM) |  |  |  | 
Oc1ccc(CCCCCCCCCc2c(O)cccc2O)cc1 | 4 (≈ 12.2 µM) | 4 (≈ 12.2 µM) | 4 (≈ 12.2 µM) | 8 (≈ 24.4 µM) | 8 (≈ 24.4 µM) | 16 (≈ 48.7 µM) | 4 (≈ 12.2 µM) | 4 (≈ 12.2 µM) | 8 (≈ 24.4 µM) |  |  |  | MIC [10, 16]: 8 µg/mL (≈ 24.4 µM); MIC [11, 17]: 8 µg/mL (≈ 24.4 µM); MIC [12, 18]: 16 µg/mL (≈ 48.7 µM)
COc1ccc(CCCCCCCCC(=O)c2c(O)cccc2OC)cc1 |  |  |  | < 32 |  | < 32 |  |  |  | > 32 | > 32 | > 32 | MIC [1]: > 32 µg/mL
